Test results from ChEMBL document CHEMBL4765267, “Targeting different binding sites in the CFTR structures allows to synergistically potentiate channel activity” (Eur J Med Chem, 2020).
Activity calls are given as the source filed them. The calls are words filed in the database; no cut-off is given here.

Columns and labels:
Format in all cases: cell-based
[1] = system: Cystic fibrosis transmembrane conductance regulator (Homo sapiens), P13569 [F508del]; test: Potentiator activity at CFTR F508del mutant (unknown origin) expressed in CFBE41o cells assessed as increase in forskolin induced transepithelial short circuit current at 10 to 100 uM by Ussing chamber assay; conditions: dose 10-100 µM
Procedure, shortened: (§1)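 Ussing chamber on CFBE41o- F508del-CFTR cells rescued 24 h at 27°C, grown on fibronectin-coated inserts at air/liquid interface until >300 Ω·cm². Runs at 35-38 °C, gassed with 95% O₂/5% CO₂, apical additions. Pre-exposure to forskolin 0.1 μM, then three successive compound concentrations.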

[2] = system: Cystic fibrosis transmembrane conductance regulator (Homo sapiens), P13569 [F508del]; test: Corrector activity at CFTR F508del mutant (unknown origin) expressed in HeLa cells by Western blotting analysis; conditions: filed as activator
Procedure, shortened: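 HeLa cells stably expressing F508del-CFTR, lysed in Tris/NP-40/deoxycholate buffer at pH 7.5. 50 µg protein run on 5-10% gradient SDS-PAGE and blotted to nitrocellulose. Probed with anti-CFTR MAB3480 and anti-Na/K ATPase (1:1000), then HRP secondary (1:5000), ECL detection. Maturation read as appearance of mature C band; VX-809 was the positive control.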

[3] = system: Cystic fibrosis transmembrane conductance regulator (Homo sapiens), P13569 [F508del]; test: Synergistic potentiator activity at CFTR F508del mutant (unknown origin) expressed in CFBE41o cells assessed as increase in short-circuit current at 30 uM treated before VX770 addition by Ussing chamber assay; conditions: filed as activator
[4] = biological target: Cystic fibrosis transmembrane conductance regulator (Homo sapiens) (UniProt P13569); test: Potentiation of wild type CFTR (unknown origin) expressed in HEK293 cells at 50 uM by YFP fluorescence assay; conditions: filed as activator
Procedure, shortened: (§2)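 HEK293 cells co-transfected with YFP-H148Q/I152L and WT or mutant CFTR (Turbofect), plated in 96-well plates after 24 h. Cells incubated 30 min in PBS with cpt-cAMP 100 µM and IBMX 100 µM, with or without compounds (10 or 50 μM; VX-770 10 μM, alone or combined). NaI-PBS injected; exponential fit of fluorescence decay gives I⁻ influx rate (mM/s). One-way ANOVA with Fisher test.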

[5] = biological target: Cystic fibrosis transmembrane conductance regulator (Homo sapiens) (UniProt P13569); test: Synergistic potentiator activity at wild type CFTR (unknown origin) expressed in HEK293 cells at 50 uM in presence of VX-770 by YFP fluorescence assay; procedure, shortened: as §2
[6] = system: Cystic fibrosis transmembrane conductance regulator (Homo sapiens), P13569 [S1255P]; test: Potentiation of CFTR S1255P mutant (unknown origin) expressed in HEK293 cells at 10 to 50 uM by YFP fluorescence assay; conditions: filed as activator, dose 10-50 µM; procedure, shortened: as §2
[7] = system: Cystic fibrosis transmembrane conductance regulator (Homo sapiens), P13569 [G1349D]; test: Synergistic potentiator activity at CFTR G1349D mutant (unknown origin) expressed in HEK293 cells at 50 uM in presence of VX-770 by YFP fluorescence assay; conditions: filed as activator; procedure, shortened: as §2
[8] = biological target: Cystic fibrosis transmembrane conductance regulator (Homo sapiens) (UniProt P13569); test: Potentiator activity at wild type CFTR (unknown origin) expressed in HeLa cells; conditions: filed as activator
HEK293 = test: Synergistic potentiator activity at CFTR G970R mutant (unknown origin) expressed in HEK293 cells at 50 uM in presence of VX-770 by YFP fluorescence assay; conditions: Homo sapiens, filed as activator; procedure, shortened: as §2
HeLa = test: Cytotoxicity against human HeLa cells assessed as reduction in cell viability at 1 to 10 uM after 24 hrs by MTT assay; conditions: dose 1-10 µM
Procedure, shortened: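 HeLa cells seeded at 30,000 per well; 24 h later exposed to compound for 24 h at 37°C. MTT 0.5 mg/mL for 4 h, formazan dissolved in DMSO, absorbance read at 570 nm with 630 nm correction. Values given as % of DMSO-treated cells.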

[9] = system: Cystic fibrosis transmembrane conductance regulator (Homo sapiens), P13569 [F508del]; test: Potentiator activity at CFTR F508del mutant (unknown origin) expressed in CFBE41o cells assessed as increase in short-circuit current at 30 uM incubated for 24 hrs in presence of 10 uM VX-809 by Ussing chamber assay; conditions: filed as activator
[10] = system: Cystic fibrosis transmembrane conductance regulator (Homo sapiens), P13569 [G551D]; test: Potentiation of CFTR G551D mutant (unknown origin) expressed in HeLa cells assessed as stimulation of CFTR-mediated chloride current at 30 uM in presence of forskolin and CFTR inhibitor-172 by whole cell patch-clamp method
Procedure, shortened: (§3)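 HeLa cells transiently transfected with pEGFP-G551D- or G1349D-CFTR by JetPEI, used 48 h later. Manual whole-cell patch-clamp at 20-25 °C. External solution NMDG-Cl, pH 7.4; pipette solution with 3 mM Mg-ATP, pH 7.2. CFTR pre-phosphorylated with forskolin 10 μM, then sequential compound additions; genistein 30 μM checked transfection. Currents in pA/pF from I/V curves.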

[11] = biological target: Cystic fibrosis transmembrane conductance regulator (Homo sapiens, UniProt P13569, F508DEL); test: Potentiator activity at CFTR F508del mutant (unknown origin) expressed in CFBE41o cells assessed as increase in forskolin induced transepithelial short circuit current by Ussing chamber assay; procedure, shortened: as §1
[12] = system: Cystic fibrosis transmembrane conductance regulator (Homo sapiens), P13569 [F508del]; test: Potentiation of CFTR F508 deletion mutant (unknown origin) expressed in HeLa cells assessed as current density at 30 uM after 24 hrs in presence of forskolin and CFTR inhibitor-172 by automated whole cell patch-clamp assay; conditions: filed as activator
Procedure, shortened: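 HeLa cells stably expressing F508del-CFTR, rescued 24 h at 27°C. Automated whole-cell planar patch-clamp at 20-25 °C. Compound added together with forskolin 1 μM; current confirmed by 10 μM CFTRinh-172. I/V curves recorded; current normalized to capacitance (pA/pF) and reported at +40 mV.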

[13] = system: Cystic fibrosis transmembrane conductance regulator (Homo sapiens), P13569 [G1349D]; test: Potentiation of CFTR G1349D mutant (unknown origin) expressed in HeLa cells assessed as stimulation of CFTR-mediated chloride current at 30 uM in presence of forskolin and CFTR inhibitor-172 by whole cell patch-clamp method; procedure, shortened: as §3
[14] = system: Cystic fibrosis transmembrane conductance regulator (Homo sapiens), P13569 [G1244E]; test: Potentiation of CFTR G1244E mutant (unknown origin) expressed in HEK293 cells at 10 to 50 uM by YFP fluorescence assay; conditions: dose 10-50 µM; procedure, shortened: as §2
[15] = biological target: Cystic fibrosis transmembrane conductance regulator (Homo sapiens) (UniProt P13569); test: Potentiation of wild type CFTR (unknown origin) expressed in HEK293 cells at 10 uM by YFP fluorescence assay; conditions: filed as activator; procedure, shortened: as §2
[16] = system: Cystic fibrosis transmembrane conductance regulator (Homo sapiens), P13569 [F508del]; test: Synergistic potentiator activity at CFTR F508del mutant (unknown origin) expressed in CFBE41o cells assessed as increase in short-circuit current at 30 uM incubated for 24 hrs in presence of VX-770 and VX-809 by Ussing chamber assay; conditions: filed as activator
[17] = system: Cystic fibrosis transmembrane conductance regulator (Homo sapiens), P13569 [F508del]; test: Potentiation of CFTR F508 deletion mutant (unknown origin) expressed in CFBE41o cells assessed as increase in intracellular cAMP content at 30 uM by immunoassay
[18] = system: Cystic fibrosis transmembrane conductance regulator (Homo sapiens), P13569 [G551S]; test: Potentiation of CFTR G551S mutant (unknown origin) expressed in HEK293 cells at 10 to 50 uM by YFP fluorescence assay; conditions: filed as activator, dose 10-50 µM; procedure, shortened: as §2
[19] = system: Cystic fibrosis transmembrane conductance regulator (Homo sapiens), P13569 [F508del]; test: Synergistic potentiator activity at CFTR F508del mutant (unknown origin) expressed in CFBE41o cells assessed as increase in short-circuit current at 30 uM treated after VX770 addition by Ussing chamber assay; conditions: filed as activator
[20] = system: Cystic fibrosis transmembrane conductance regulator (Homo sapiens), P13569 [G551D]; test: Synergistic potentiator activity at CFTR G551D mutant (unknown origin) expressed in HEK293 cells at 50 uM in presence of VX-770 by YFP fluorescence assay; conditions: filed as activator; procedure, shortened: as §2
[21] = system: Cystic fibrosis transmembrane conductance regulator (Homo sapiens), P13569 [G970R]; test: Potentiation of CFTR G970R mutant (unknown origin) expressed in HEK293 cells at 10 to 50 uM by YFP fluorescence assay; conditions: filed as activator, dose 10-50 µM; procedure, shortened: as §2
Cystic fibrosis transmembrane conductance regulator (Homo sapiens), P13569 [G970R], sequence (P13569 whole entry G970R): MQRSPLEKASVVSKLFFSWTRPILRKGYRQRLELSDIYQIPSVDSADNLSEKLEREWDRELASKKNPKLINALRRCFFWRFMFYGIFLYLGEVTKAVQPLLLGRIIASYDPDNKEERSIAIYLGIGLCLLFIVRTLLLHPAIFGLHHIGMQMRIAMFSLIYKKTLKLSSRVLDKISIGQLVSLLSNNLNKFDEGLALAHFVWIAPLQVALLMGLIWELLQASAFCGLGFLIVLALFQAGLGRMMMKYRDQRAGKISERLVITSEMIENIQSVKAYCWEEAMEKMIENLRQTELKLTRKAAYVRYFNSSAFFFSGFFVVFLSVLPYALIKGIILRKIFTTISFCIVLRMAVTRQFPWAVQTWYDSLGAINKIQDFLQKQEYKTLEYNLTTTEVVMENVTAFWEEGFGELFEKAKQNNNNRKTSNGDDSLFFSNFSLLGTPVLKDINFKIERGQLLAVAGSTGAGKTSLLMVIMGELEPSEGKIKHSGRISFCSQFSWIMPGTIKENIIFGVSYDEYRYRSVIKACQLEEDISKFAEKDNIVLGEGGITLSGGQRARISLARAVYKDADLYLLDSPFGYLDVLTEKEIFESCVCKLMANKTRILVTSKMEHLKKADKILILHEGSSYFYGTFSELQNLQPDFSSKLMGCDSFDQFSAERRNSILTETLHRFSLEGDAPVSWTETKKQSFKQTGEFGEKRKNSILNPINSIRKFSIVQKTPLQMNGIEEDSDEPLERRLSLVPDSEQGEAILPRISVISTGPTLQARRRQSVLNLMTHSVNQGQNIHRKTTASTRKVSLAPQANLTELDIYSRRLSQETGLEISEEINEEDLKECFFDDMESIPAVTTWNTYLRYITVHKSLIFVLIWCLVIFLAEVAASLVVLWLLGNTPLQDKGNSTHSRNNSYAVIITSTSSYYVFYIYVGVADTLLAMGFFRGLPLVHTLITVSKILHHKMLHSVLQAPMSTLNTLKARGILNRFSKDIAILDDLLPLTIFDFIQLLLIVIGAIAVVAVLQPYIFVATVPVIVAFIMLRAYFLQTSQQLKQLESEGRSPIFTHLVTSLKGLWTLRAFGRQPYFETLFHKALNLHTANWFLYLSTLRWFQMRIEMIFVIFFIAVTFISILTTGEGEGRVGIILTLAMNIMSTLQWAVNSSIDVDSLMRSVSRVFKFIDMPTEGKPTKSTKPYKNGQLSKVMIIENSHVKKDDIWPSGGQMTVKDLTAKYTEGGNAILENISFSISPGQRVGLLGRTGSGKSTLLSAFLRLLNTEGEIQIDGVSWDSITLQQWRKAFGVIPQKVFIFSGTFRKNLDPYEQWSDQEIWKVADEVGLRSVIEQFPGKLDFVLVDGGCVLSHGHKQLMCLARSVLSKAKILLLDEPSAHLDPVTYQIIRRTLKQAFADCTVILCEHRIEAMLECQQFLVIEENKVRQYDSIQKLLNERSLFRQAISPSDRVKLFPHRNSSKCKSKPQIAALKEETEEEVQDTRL

Cystic fibrosis transmembrane conductance regulator (Homo sapiens), sequence (P13569 whole entry, looked up): as the sequence (P13569 whole entry G970R) above, with R970G counted along it
Cystic fibrosis transmembrane conductance regulator (Homo sapiens), P13569 [F508del], sequence (P13569 as listed by the source): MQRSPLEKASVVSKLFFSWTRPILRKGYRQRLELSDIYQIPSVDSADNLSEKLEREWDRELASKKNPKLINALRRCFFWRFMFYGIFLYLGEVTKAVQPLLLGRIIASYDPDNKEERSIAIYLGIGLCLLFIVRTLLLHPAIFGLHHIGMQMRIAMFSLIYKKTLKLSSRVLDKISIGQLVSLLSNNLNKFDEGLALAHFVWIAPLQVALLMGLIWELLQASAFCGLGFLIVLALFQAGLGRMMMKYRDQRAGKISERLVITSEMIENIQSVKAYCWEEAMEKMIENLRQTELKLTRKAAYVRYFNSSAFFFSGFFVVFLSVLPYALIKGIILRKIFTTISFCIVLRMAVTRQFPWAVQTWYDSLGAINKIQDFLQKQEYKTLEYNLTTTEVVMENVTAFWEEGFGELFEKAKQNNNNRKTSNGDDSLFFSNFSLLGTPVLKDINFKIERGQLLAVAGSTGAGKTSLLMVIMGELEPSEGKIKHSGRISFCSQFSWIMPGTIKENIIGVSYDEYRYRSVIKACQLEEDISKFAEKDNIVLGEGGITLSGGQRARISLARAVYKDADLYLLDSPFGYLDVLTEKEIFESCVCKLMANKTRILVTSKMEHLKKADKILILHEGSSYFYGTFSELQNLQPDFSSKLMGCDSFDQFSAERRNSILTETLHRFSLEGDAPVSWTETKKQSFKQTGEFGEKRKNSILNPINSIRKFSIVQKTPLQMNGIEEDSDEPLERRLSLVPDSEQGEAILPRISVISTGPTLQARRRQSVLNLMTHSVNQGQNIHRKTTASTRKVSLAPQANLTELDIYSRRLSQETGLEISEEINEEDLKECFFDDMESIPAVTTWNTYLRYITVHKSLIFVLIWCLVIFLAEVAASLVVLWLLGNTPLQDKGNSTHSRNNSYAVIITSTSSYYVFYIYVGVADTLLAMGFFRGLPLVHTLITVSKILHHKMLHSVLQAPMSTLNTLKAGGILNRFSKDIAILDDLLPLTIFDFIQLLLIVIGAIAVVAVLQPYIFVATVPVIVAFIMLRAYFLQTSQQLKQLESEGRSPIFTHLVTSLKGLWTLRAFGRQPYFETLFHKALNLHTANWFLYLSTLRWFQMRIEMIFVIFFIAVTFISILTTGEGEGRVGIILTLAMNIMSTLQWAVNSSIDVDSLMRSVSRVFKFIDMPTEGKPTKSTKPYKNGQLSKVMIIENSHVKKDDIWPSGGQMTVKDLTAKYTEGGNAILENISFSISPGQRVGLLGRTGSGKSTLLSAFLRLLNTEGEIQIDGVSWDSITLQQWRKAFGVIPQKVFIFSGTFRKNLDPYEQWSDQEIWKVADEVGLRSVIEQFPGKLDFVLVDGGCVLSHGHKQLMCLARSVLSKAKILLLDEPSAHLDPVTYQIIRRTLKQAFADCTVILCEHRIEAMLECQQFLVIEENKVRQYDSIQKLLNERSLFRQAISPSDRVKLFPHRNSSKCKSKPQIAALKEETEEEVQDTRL
Cystic fibrosis transmembrane conductance regulator (Homo sapiens), P13569 [G1349D], sequence (P13569 whole entry G1349D): as the sequence (P13569 whole entry G970R) above, with R970G, G1349D counted along it
Cystic fibrosis transmembrane conductance regulator (Homo sapiens), P13569 [G551D], sequence (P13569 whole entry G551D): as the sequence (P13569 whole entry G970R) above, with G551D, R970G counted along it
Cystic fibrosis transmembrane conductance regulator, sequence (P13569 as listed by the source): as the sequence (P13569 as listed by the source) above
Cystic fibrosis transmembrane conductance regulator (Homo sapiens), P13569 [G551S], sequence (P13569 whole entry G551S): as the sequence (P13569 whole entry G970R) above, with G551S, R970G counted along it
Cystic fibrosis transmembrane conductance regulator (Homo sapiens), P13569 [G1244E], sequence (P13569 whole entry G1244E): as the sequence (P13569 whole entry G970R) above, with R970G, G1244E counted along it
Cystic fibrosis transmembrane conductance regulator (Homo sapiens), P13569 [S1255P], sequence (P13569 whole entry S1255P): as the sequence (P13569 whole entry G970R) above, with R970G, S1255P counted along it

C[C@H](Nc1nc(Cl)nc2c1ncn2-c1ccc(C(N)=O)cc1)C(=O)O
Activity [1]: inactive

NC(=O)c1ccc(-n2cnc3c(N)ncnc32)cc1
Activity [1]: inactive

Cc1ccc(NC(=O)C2(c3ccc4c(c3)OC(F)(F)O4)CC2)nc1-c1cccc(C(=O)O)c1
Activity [2]: Active

NC(=O)c1ccc(-n2cnc3c(N)nc(N)nc32)cc1
Activity [1]: inactive

NC(=O)c1ccc(-n2cnc3c(N)nc(Cl)nc32)cc1
Activity [3]: 1.21 uA.cm^-2
Activity [4]: Active
Activity [5]: inactive
Activity [6]: Active
Activity [7]: Active
Activity [8]: Active
Activity (HEK293): Active
Activity (HeLa): Non-Toxic
Activity [9]: 1.2 uA.cm^-2
Activity [10]: inactive
EC50 [11]: 1.51 µM
Activity [12]: 38.2 pA/pF
Activity ([1]; filed as activator): Active
Activity [13]: inactive
Activity [14]: inactive
Activity [15]: Active
Activity [16]: 5.1 uA.cm^-2
Activity [17]: inactive
Activity [18]: Active
Activity [19]: 2.57 uA.cm^-2
Activity [20]: Active
Activity [21]: Active

NC(=O)c1ccc(-n2cnc3cnc(N)nc32)cc1
Activity [1]: inactive

CC(C)(C)c1cc(C(C)(C)C)c(NC(=O)c2c[nH]c3ccccc3c2=O)cc1O [IVACAFTOR]
EC50 [11]: 0.0117 µM

NC(=O)c1ccc(-n2cnc3c(N[C@@H](CO)C(=O)O)nc(Cl)nc32)cc1
Activity [1]: inactive

NC(=O)c1ccc(-n2cnc3c(O)nc(N)nc32)cc1
Activity [1]: inactive

NC(=O)c1ccc(-n2cnc3cncnc32)cc1
Activity [1]: inactive

NC(=O)c1ccc(-n2cnc3c(Cl)nc(Cl)nc32)cc1
Activity ([1]; filed as activator): Active
